Calls of active or inactive are those of the source. The rule behind the calls is not given here.
What was measured:
[1] = target: T1, Peroxisome proliferator-activated receptor alpha (Homo sapiens) (UniProt Q07869); test: Agonist activity at human PPARalpha expressed in HEK293 after 8 hrs by luciferase reporter gene assay relative to fenofibric acid; type: functional, cell-based
T1 sequence (whole entry): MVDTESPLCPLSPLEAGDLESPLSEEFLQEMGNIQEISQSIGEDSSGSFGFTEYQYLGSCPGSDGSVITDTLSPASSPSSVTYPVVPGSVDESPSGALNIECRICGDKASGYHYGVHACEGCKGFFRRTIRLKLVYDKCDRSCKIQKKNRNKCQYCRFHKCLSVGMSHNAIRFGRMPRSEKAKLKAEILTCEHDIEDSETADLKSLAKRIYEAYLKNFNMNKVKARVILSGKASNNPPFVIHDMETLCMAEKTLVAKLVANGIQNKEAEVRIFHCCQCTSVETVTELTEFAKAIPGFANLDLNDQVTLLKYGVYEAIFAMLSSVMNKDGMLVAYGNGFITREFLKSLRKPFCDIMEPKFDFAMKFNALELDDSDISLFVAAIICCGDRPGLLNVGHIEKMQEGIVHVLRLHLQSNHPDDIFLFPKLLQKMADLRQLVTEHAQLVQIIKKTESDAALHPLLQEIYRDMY
Method in brief: (§1)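 GAL4N-hPPAR LBD chimera with TK-MH100x4-LUC reporter in calcium-phosphate-transfected HEK293 (DMEM, 5% FBS), compounds added 8 h post-transfection. Luciferase was normalized to β-galactosidase. Percent efficacy (Emax) was taken at the maximal stimulatory response relative to 10 µM fenofibric acid (PPARα), 100 nM GW501516 (PPARδ) or 10 µM ciglitazone (PPARγ). Triplicate, at least twice.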

[2] = target: T2, Peroxisome proliferator-activated receptor gamma (Homo sapiens) (UniProt P37231); test: Agonist activity at PPARgamma expressed in HEK293 after 8 hrs by luciferase reporter gene assay relative to ciglitazone; type: functional, cell-based; method in brief: as §1
T2 sequence (whole entry): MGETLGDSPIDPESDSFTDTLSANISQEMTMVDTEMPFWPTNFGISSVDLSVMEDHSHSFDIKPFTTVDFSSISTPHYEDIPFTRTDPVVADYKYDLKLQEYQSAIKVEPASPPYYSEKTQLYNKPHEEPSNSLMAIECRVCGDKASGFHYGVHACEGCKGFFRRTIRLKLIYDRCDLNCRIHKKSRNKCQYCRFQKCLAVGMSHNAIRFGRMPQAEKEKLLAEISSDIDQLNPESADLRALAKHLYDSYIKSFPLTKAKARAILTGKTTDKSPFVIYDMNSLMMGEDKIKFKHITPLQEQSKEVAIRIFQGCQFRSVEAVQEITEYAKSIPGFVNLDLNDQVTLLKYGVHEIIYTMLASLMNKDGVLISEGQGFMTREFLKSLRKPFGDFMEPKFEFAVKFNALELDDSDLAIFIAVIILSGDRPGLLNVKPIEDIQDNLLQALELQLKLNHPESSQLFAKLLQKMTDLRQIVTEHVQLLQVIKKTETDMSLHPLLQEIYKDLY

[3] = target: T3, Peroxisome proliferator-activated receptor delta (Homo sapiens) (UniProt Q03181); test: Agonist activity at human PPARdelta expressed in HEK293 after 8 hrs by luciferase reporter gene assay relative to GW501516; type: functional, cell-based; method in brief: as §1
T3 sequence (whole entry): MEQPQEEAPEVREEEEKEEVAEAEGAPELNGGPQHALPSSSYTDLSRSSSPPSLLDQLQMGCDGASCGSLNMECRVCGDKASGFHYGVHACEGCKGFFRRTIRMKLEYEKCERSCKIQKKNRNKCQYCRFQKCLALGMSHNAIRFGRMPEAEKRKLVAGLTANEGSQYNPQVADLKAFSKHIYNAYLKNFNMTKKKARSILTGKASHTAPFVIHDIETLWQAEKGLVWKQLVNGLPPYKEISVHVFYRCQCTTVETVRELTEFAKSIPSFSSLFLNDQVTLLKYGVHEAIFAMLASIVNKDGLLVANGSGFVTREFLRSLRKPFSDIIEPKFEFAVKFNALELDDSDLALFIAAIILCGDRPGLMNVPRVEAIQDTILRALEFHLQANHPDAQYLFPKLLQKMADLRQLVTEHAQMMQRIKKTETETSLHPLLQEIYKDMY

[4] = target: T4, Peroxisome proliferator-activated receptor gamma (Homo sapiens, UniProt P37231); test: Agonist activity at PPARgamma expressed in HEK293 after 8 hrs by luciferase reporter gene assay; type: functional, cell-based
T4 sequence (P37231 whole entry): T2 sequence (whole entry)
Method in brief: (§2)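 HEK293 cells grown in DMEM with 5% FBS at 37 °C in 5% CO2 were calcium-phosphate co-transfected with CMX-GAL4N-hPPAR LBD (subtype-specific), TK-MH100x4-LUC reporter and CMX β-galactosidase for normalization. Compounds were added 8 h post-transfection. Luciferase was read by luminometer and β-galactosidase by plate reader. Values are normalized averages; triplicate, repeated at least twice.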

[5] = target: T5, Peroxisome proliferator-activated receptor alpha (Homo sapiens, UniProt Q07869); test: Agonist activity at human PPARalpha expressed in HEK293 after 8 hrs by luciferase reporter gene assay; type: functional, cell-based; method in brief: as §2
T5 sequence (Q07869 whole entry): T1 sequence (whole entry)

[6] = target: T6, Bile acid receptor (Homo sapiens) (UniProt Q96RI1); test: Agonist activity at FXR transfected in HEK293 cells by luciferase reporter gene assay; type: functional, cell-based
T6 sequence (whole entry): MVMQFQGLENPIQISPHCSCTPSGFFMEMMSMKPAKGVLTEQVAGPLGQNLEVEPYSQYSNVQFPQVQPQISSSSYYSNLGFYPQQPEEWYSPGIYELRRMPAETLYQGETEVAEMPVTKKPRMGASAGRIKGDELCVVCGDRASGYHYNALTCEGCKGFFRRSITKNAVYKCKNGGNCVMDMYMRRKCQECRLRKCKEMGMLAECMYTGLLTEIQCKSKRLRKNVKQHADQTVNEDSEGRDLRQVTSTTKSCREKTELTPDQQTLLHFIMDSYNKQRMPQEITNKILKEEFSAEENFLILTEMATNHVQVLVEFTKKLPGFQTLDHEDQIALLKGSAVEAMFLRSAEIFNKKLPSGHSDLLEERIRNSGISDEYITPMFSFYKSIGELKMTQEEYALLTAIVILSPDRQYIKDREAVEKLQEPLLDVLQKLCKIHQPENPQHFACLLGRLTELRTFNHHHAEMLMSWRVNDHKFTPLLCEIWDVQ

[7] = target: T7, Oxysterols receptor LXR-alpha (Homo sapiens) (UniProt Q13133); test: Antagonist activity at LXR; type: functional
T7 sequence (whole entry): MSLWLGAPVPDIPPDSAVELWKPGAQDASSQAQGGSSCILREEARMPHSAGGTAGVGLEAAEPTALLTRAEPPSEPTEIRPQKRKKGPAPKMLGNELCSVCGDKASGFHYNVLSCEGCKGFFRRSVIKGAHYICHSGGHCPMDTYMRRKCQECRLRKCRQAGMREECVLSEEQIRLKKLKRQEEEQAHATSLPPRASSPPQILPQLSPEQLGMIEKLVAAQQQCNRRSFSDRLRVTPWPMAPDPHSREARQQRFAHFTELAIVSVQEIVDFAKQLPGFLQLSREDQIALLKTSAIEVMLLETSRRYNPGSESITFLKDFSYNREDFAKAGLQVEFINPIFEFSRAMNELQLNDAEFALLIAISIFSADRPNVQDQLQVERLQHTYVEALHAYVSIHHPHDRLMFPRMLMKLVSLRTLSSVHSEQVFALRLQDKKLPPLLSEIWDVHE

[8] = target: T7, Oxysterols receptor LXR-alpha (Homo sapiens); test: Agonist activity at LXR; type: functional
[9] = target: T6, Bile acid receptor (Homo sapiens); test: Antagonist activity at FXR transfected in HEK293 cells by luciferase reporter gene assay; type: functional, cell-based
[10] = target: T8, Peroxisome proliferator-activated receptor delta (Homo sapiens, UniProt Q03181); test: Agonist activity at PPARdelta expressed in HEK293 after 8 hrs by luciferase reporter gene assay; type: functional, cell-based; method in brief: as §2
T8 sequence (Q03181 whole entry): T3 sequence (whole entry)

## CC[C@H](Cc1ccc(CCc2ccc(N3C(=O)c4ccccc4C3=O)cc2OC)cc1)C(=O)O
[1]
  Emax: 103%
[2]
  Emax: 40%
[3]
  Emax: 8%
[4]
  EC50: 12 µM
[5]
  EC50: 4.5 µM

## O=C(O)CCCOc1ccc(CCc2ccc(N3C(=O)c4ccccc4C3=O)cc2)cc1
[1]
  Emax: 0%
[6]
  Activity: inactive
[2]
  Emax: 31%
[3]
  Emax: 1%
[7]
  Activity: inactive
[8]
  Activity: inactive
[4]
  EC50: 12 µM
[9]
  Activity: inactive

## CCCOc1cc(N2C(=O)c3ccccc3C2=O)ccc1CCc1ccc(C[C@H](CC)C(=O)O)cc1
[1]
  Emax: 87%
[2]
  Emax: 36%
[3]
  Emax: 54%
[10]
  EC50: 1.8 µM
[4]
  EC50: 5.2 µM
[5]
  EC50: 1.7 µM

## O=C(O)CCCCc1ccc(CCc2ccc(N3C(=O)c4ccccc4C3=O)cc2)cc1
[1]
  Emax: 4%
[2]
  Emax: 7%
[3]
  Emax: 4%

## O=C(O)CCc1ccc(CCc2ccc(N3C(=O)c4ccccc4C3=O)cc2)cc1
[1]
  Emax: 53%
[6]
  Activity: inactive
[2]
  Emax: 7%
[3]
  Emax: 27%
[10]
  EC50: 13 µM
[7]
  Activity: inactive
[8]
  Activity: inactive
[9]
  Activity: inactive
[5]
  EC50: 11 µM

## CCOc1cc(N2C(=O)c3ccccc3C2=O)ccc1CCc1ccc(CC(CC)C(=O)O)cc1 (racemic)
[1]
  Emax: 102%
[6]
  Activity: inactive
[2]
  Emax: 49%
[3]
  Emax: 33%
[10]
  EC50: 4.8 µM
[4]
  EC50: 9.3 µM
[9]
  Activity: inactive
[5]
  EC50: 1.4 µM

## CCOc1cc(N2C(=O)c3ccccc3C2=O)ccc1CCc1ccc(C[C@H](CC)C(=O)O)cc1
[1]
  Emax: 69%
[2]
  Emax: 62%
[3]
  Emax: 29%
[10]
  EC50: 1.9 µM
[4]
  EC50: 3.2 µM
[5]
  EC50: 1.7 µM

## CCC(Cc1ccc(CCc2ccc(N3C(=O)c4ccccc4C3=O)cc2OC)cc1)C(=O)O (racemic)
[1]
  Emax: 73%
[6]
  Activity: inactive
[2]
  Emax: 78%
[3]
  Emax: 24%
[10]
  EC50: 11 µM
[4]
  EC50: 8.5 µM
[9]
  Activity: inactive
[5]
  EC50: 3.4 µM

## CCCOc1cc(N2C(=O)c3ccccc3C2=O)ccc1CCc1ccc(C[C@@H](CC)C(=O)O)cc1
[1]
  Emax: 70%
[2]
  Emax: 7%
[3]
  Emax: 8%
[5]
  EC50: 2.5 µM

## CC[C@@H](Cc1ccc(CCc2ccc(N3C(=O)c4ccccc4C3=O)cc2OC)cc1)C(=O)O
[1]
  Emax: 66%
[2]
  Emax: 102%
[3]
  Emax: 41%
[10]
  EC50: 7.3 µM
[4]
  EC50: 7.1 µM
[5]
  EC50: 8.9 µM

## CCCCOc1cc(N2C(=O)c3ccccc3C2=O)ccc1CCc1ccc(CC(CC)C(=O)O)cc1 (stereo not given)
[1]
  Emax: 63%
[6]
  Activity: inactive
[2]
  Emax: 36%
[3]
  Emax: 32%
[10]
  EC50: 3.2 µM
[4]
  EC50: 7.9 µM
[9]
  Activity: inactive
[5]
  EC50: 1.8 µM

## CCC(Cc1ccc(CCc2ccc(N3C(=O)c4ccccc4C3=O)cc2O)cc1)C(=O)O (stereo not given)
[1]
  Emax: 20%
[2]
  Emax: 21%
[3]
  Emax: 7%
[10]
  EC50: 25 µM
[4]
  EC50: 17 µM
[5]
  EC50: 14 µM

## O=C(O)c1ccc(CCc2ccc(N3C(=O)c4ccccc4C3=O)cc2)cc1
[1]
  Emax: 14%
[2]
  Emax: 2%
[3]
  Emax: 0%
[5]
  EC50: 33 µM

## O=C(O)CCCCCCc1ccc(CCc2ccc(N3C(=O)c4ccccc4C3=O)cc2)cc1
[1]
  Emax: 8%
[2]
  Emax: 5%
[3]
  Emax: 4%

## O=C(O)COc1ccc(CCc2ccc(N3C(=O)c4ccccc4C3=O)cc2)cc1
[1]
  Emax: 29%
[6]
  Activity: inactive
[2]
  Emax: 6%
[3]
  Emax: 10%
[10]
  EC50: 62 µM
[7]
  Activity: inactive
[8]
  Activity: inactive
[9]
  Activity: inactive
[5]
  EC50: 29 µM

## CCOc1cc(N2C(=O)c3ccccc3C2=O)ccc1CCc1ccc(C[C@@H](CC)C(=O)O)cc1
[1]
  Emax: 126%
[2]
  Emax: 23%
[3]
  Emax: 12%
[10]
  EC50: 9.7 µM
[4]
  EC50: 6.9 µM
[5]
  EC50: 1.1 µM

## CCC(Cc1ccc(CCc2ccc(N3C(=O)c4ccccc4C3=O)cc2)cc1)C(=O)O (stereo not given)
[1]
  Emax: 72%
[6]
  Activity: inactive
[2]
  Emax: 42%
[3]
  Emax: 22%
[10]
  EC50: 14 µM
[4]
  EC50: 11 µM
[9]
  Activity: inactive
[5]
  EC50: 6.6 µM

## CCCOc1cc(N2C(=O)c3ccccc3C2=O)ccc1CCc1ccc(CC(CC)C(=O)O)cc1 (racemic)
[1]
  Emax: 70%
[6]
  Activity: inactive
[2]
  Emax: 26%
[3]
  Emax: 40%
[10]
  EC50: 2.9 µM
[4]
  EC50: 6.9 µM
[9]
  Activity: inactive
[5]
  EC50: 1.7 µM

## O=C(O)CCCCCOc1ccc(CCc2ccc(N3C(=O)c4ccccc4C3=O)cc2)cc1
[1]
  Emax: 0%
[6]
  Activity: inactive
[2]
  Emax: 6%
[3]
  Emax: 0%
[9]
  Activity: inactive

— ChEMBL document CHEMBL1811873, “Peroxisome proliferator-activated receptor agonists with phenethylphenylphthalimide skeleton derived from thalidomide-related liver X receptor antagonists: relationship between absolute configuration and subtype selectivity” (Bioorg Med Chem, 2011)
